Activity calls are given as the source filed them. The rule behind the calls is not given here.
Molecular target: Metabotropic glutamate receptor 8 (Rattus norvegicus) (UniProt P70579)
Experiment: mGlu8 modulation of glutamate calcium response, selectivity assay for mGlu5 silent allosteric modulator project, cell-based, rat, HEK293A, Galpha15, Fluo4 calcium (AID 652186)
Settings: HEK293A rmGlu8+Galpha15, glutamate CRC
Method in brief: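 Assay system: Rat mGlu8 co-expressed with Galpha15 in HEK293 cells | Times: Fluo4-AM loading 60 min/37°C, compound 20 s, glutamate 80 s | Technique: Calcium mobilization by fluorescence of Fluo4-AM dye, 1 µM | Medium: HBSS, pH 7.4, with 2.5 mM probenecid and 20 mM HEPES | Probe or stimulus: Glutamate, 9 concentrations, 10 nM–1 mM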

Sequence of Metabotropic glutamate receptor 8 (Rattus norvegicus) (P70579 whole entry, looked up): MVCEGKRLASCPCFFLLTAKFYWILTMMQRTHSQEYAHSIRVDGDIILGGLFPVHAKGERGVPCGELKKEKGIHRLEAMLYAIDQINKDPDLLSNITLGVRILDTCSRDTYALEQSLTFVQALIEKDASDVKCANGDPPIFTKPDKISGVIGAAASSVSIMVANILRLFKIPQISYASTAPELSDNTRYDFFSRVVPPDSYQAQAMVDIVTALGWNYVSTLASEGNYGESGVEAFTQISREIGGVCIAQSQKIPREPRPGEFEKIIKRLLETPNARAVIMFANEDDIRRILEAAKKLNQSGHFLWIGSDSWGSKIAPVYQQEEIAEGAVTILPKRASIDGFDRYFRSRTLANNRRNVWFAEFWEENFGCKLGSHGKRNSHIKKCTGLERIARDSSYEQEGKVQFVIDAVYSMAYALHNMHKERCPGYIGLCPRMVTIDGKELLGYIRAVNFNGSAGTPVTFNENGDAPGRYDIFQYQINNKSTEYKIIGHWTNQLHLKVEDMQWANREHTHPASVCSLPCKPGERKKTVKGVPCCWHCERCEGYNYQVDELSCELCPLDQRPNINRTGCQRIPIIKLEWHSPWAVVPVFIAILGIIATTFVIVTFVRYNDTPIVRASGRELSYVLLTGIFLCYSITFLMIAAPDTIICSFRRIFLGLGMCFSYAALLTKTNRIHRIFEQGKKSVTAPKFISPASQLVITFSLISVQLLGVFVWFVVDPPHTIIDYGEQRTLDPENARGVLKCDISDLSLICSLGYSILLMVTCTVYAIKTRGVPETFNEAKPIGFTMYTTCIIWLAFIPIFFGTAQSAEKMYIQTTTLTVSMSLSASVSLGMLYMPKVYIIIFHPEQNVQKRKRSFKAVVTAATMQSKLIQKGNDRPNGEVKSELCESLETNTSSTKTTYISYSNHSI

For `O=C(c1ccc(C#Cc2cccc(F)c2)cn1)N1CC2CC2C1` (stereo unspecified), the “glutamate EC50 in presence of 10 uM compound (vehicle ~3 uM)” value was “inactive”.
